The text below walks through data of ChEMBL document CHEMBL3758131, “Towards new 5-HT7 antagonists among arylsulfonamide derivatives of (aryloxy)ethyl-alkyl amines: Multiobjective based design, synthesis, and antidepressant and anxiolytic properties” (Eur J Med Chem, 2016).

The source made the active and inactive calls. The calls are words filed in the database; no cut-off is given here.

The test system of data set [1] is Mus musculus. Kind of data set: Toxicity in ip dosed C57BL/6J mouse assessed as effect on spontaneous locomotory activity at MED measured over 6 mins. In kind it is organism-based. As to conditions: in vivo, 0.1 h. Summed up: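 Mice habituated 30 min in individual cages, then ambulation counted over a period matching each behavioural test: 6 min for the tail suspension test and 1 min 15 s for the four-plate test. Compounds given ip at the active doses.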

Data set [2] relates to Mus musculus. Kind of data set: Antidepressant activity in C57BL/6J mouse assessed as number of events at 10 mg/kg, ip measured over 6 mins by tail suspension test (reference value: 1325.1 +/- 77.8 to 1773.4 +/- 109.9). In kind it is functional.
Data set [3] deals with Mus musculus. Kind of data set: Antidepressant activity in ip dosed albino Swiss mouse assessed as decrease in immobility time by forced swim test. In kind it is functional, organism-based.
In data set [4] the test system is Mus musculus. Kind of data set: Antidepressant activity in C57BL/6J mouse assessed as number of events at 40 mg/kg, ip measured over 6 mins by tail suspension test (reference value: 1325.1 +/- 77.8 to 1773.4 +/- 109.9). The data set is classed as functional.
Data set [5] relates to Mus musculus. Kind of data set: Antidepressant activity in C57BL/6J mouse assessed as number of events at 20 mg/kg, ip measured over 6 mins by tail suspension test (reference value: 1325.1 +/- 77.8 to 1773.4 +/- 109.9). In kind it is functional.
For data set [6], the system named is Mus musculus. Kind of data set: Antidepressant activity in C57BL/6J mouse assessed as average force at 20 mg/kg, ip measured over 6 mins by tail suspension test (reference value: 0.281 +/- 0.018 to 0.359 +/- 0.027 N). The data set is classed as functional.
Data set [7] has as its system Mus musculus. Kind of data set: Toxicity in ip dosed albino Swiss mouse assessed as effect on spontaneous locomotory activity at MED measured over 2 to 6 mins. The data set is classed as organism-based. As to conditions: in vivo. The method, boiled down: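 Male Albino Swiss mice (22–28 g) received drug i.p. 60 min before testing, in 1% aqueous Tween 80 or distilled water. Each mouse was habituated alone in a plastic cage for 30 min, then ambulation was counted from 2 to 6 min. Groups of 6–10 animals, each used once.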

For data set [8], the system named is Mus musculus. Kind of data set: Antidepressant activity in C57BL/6J mouse assessed as immobility time at 10 mg/kg, ip measured over 6 mins by tail suspension test (reference value: 160.7 +/- 12 to 170.6 +/- 9 sec). The data set is classed as functional.
For data set [9], the system named is Mus musculus. Kind of data set: Antidepressant activity in C57BL/6J mouse assessed as average force at 40 mg/kg, ip measured over 6 mins by tail suspension test (reference value: 0.281 +/- 0.018 to 0.359 +/- 0.027 N). The data set is classed as functional.
Data set [10] deals with Mus musculus. Kind of data set: Antidepressant activity in ip dosed C57BL/6J mouse assessed as reduction in immobility time of mouse by tail suspension test. As to conditions: read-out: MED. The data set is classed as functional.
In data set [11] the test system is Mus musculus. Kind of data set: Toxicity in ip dosed C57BL/6J mouse assessed as effect on spontaneous locomotory activity at MED measured over 1 min 15 secs. The data set is classed as organism-based. As to conditions: in vivo.
Data set [12] deals with Mus musculus. Kind of data set: Antidepressant activity in C57BL/6J mouse assessed as average force at 10 mg/kg, ip measured over 6 mins by tail suspension test (reference value: 0.281 +/- 0.018 to 0.359 +/- 0.027 N). In kind it is functional.
Data set [13] deals with Mus musculus. Kind of data set: Antidepressant activity in C57BL/6J mouse assessed as immobility time at 20 mg/kg, ip measured over 6 mins by tail suspension test (reference value: 160.7 +/- 12 to 170.6 +/- 9 sec). In kind it is functional.
The test system of data set [14] is Mus musculus. Kind of data set: Antidepressant activity in C57BL/6J mouse assessed as immobility time at 40 mg/kg, ip measured over 6 mins by tail suspension test (reference value: 160.7 +/- 12 to 170.6 +/- 9 sec). In kind it is functional.
The test system of data set [15] is Rattus norvegicus. Kind of data set: Antidepressant activity in ip dosed Wistar rat assessed as reduction in immobility time of rat by forced swim test. In kind it is functional. Summed up: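 Male Wistar rats (220-250 g), ip injection 30 min before test. Day 1: 15-min pre-swim in a cylinder with 15 cm of water at 25 °C, then drying under a lamp. Next day: total immobility recorded over the whole 5-min test, with fresh water for each rat.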

Data set [16] deals with Mus musculus. Kind of data set: Antidepressant activity in C57BL/6J mouse assessed as average force at […] mg/kg, ip measured over 6 mins by tail suspension test (reference value: 0.281 +/- 0.018 to 0.359 +/- 0.027 N). The data set is classed as functional.
In data set [17] the test system is Mus musculus. Kind of data set: Antidepressant activity in C57BL/6J mouse assessed as immobility time at […] mg/kg, ip measured over 6 mins by tail suspension test (reference value: 160.7 +/- 12 to 170.6 +/- 9 sec). The data set is classed as functional.
Data set [18] relates to Mus musculus. Kind of data set: Antidepressant activity in C57BL/6J mouse assessed as immobility time at 5 mg/kg, ip measured over 6 mins by tail suspension test (reference value: 160.7 +/- 12 to 170.6 +/- 9 sec). The data set is classed as functional.
Data set [19] relates to Mus musculus. Kind of data set: Antidepressant activity in albino Swiss mouse assessed as decrease in immobility time at 10 mg/kg, ip by forced swim test. The data set is classed as functional.
In data set [20] the test system is Mus musculus. Kind of data set: Antidepressant activity in C57BL/6J mouse assessed as average force at 5 mg/kg, ip measured over 6 mins by tail suspension test (reference value: 0.281 +/- 0.018 to 0.359 +/- 0.027 N). The data set is classed as functional.
In data set [21] the test system is Mus musculus. Kind of data set: Antidepressant activity in C57BL/6J mouse assessed as average force at […], ip measured over 6 mins by tail suspension test (reference value: 0.281 +/- 0.018 to 0.359 +/- 0.027 N). The data set is classed as functional.
Data set [22] concerns Mus musculus. Kind of data set: Antidepressant activity in C57BL/6J mouse assessed as number of events at 5 mg/kg, ip measured over 6 mins by tail suspension test (reference value: 1325.1 +/- 77.8 to 1773.4 +/- 109.9). The data set is classed as functional.
Data set [23] deals with Mus musculus. Kind of data set: Anxiolytic activity in ip dosed albino Swiss mouse assessed as increase in number of shocks accepted measured over 1 min, 15 secs by four plates test. The data set is classed as functional. The note with it: read-out: MED. The method, boiled down:
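Male Albino Swiss mice, ip injection 60 min before test. Four-plate cage; after 15 s of habituation, each plate-to-plate crossing during a 1-min session is punished with a 0.8 mA, 0.5 s foot shock, followed by a 3-s shock-free interval. Number of shocks accepted is counted.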

The subject of data set [24] is Mus musculus. Kind of data set: Antidepressant activity in C57BL/6J mouse assessed as number of events at […], ip measured over 6 mins by tail suspension test (reference value: 1325.1 +/- 77.8 to 1773.4 +/- 109.9). In kind it is functional.
Data set [25] has as its system Mus musculus. Kind of data set: Antidepressant activity in C57BL/6J mouse assessed as immobility time at […], ip measured over 6 mins by tail suspension test (reference value: 160.7 +/- 12 to 170.6 +/- 9 sec). The data set is classed as functional.
Data set [26] relates to Mus musculus. Kind of data set: Antidepressant activity in C57BL/6J mouse assessed as number of events at […] mg/kg, ip measured over 6 mins by tail suspension test (reference value: 1325.1 +/- 77.8 to 1773.4 +/- 109.9). The data set is classed as functional.

As for `CN(C)CCCC1(c2ccc(F)cc2)OCc2cc(C#N)ccc21` (centres undefined) [CITALOPRAM], the Activity result was “Non-toxic” in [1]; 1820.1 in data set [2]; 2053.1 in data set [4]; 1961.3 in [5]; 0.381 N in [6]; “Non-toxic” in data set [7]. Moreover, the Activity was 0.398 N in [9], “Non-toxic” in data set [11] and 0.318 N in data set [12]. For the same compound, the inhibition entry in [3] is “Dose-dependent effect”. The Time in data set [8] came out at 148.7 s; in data set [13], 103 s; in data set [14] it was 95.5 s. Moreover, in [10], the minimal effective dose amounted to 20 mg/kg. In data set [15], the MED result is “inactive”.

For the compound `CC1CCN(CC[C@H]2CCCN2S(=O)(=O)c2cccc(O)c2)CC1`, the Activity in [16] is reported as 0.396 N; in [1], “Non-toxic”; in data set [2] it was 1600.1; in data set [7], “Non-toxic”; in data set [20] it was 0.363 N; in data set [21], 0.449 N. The Activity in data set [22] is recorded as 1604.7; in data set [11], “Non-toxic”; in data set [12] it was 0.311 N; in data set [24], 1467.1; in data set [26], 1764.8. Also, the Time in data set [8] is on record as 186.1 s; in [17] it was 139.5 s; in [18] it was 170.6 s; in [25] it was 151 s. Further, the results for the minimal effective dose in [10], in [23] and in [15] (read-out: MED) were 2.5 mg/kg, 1 mg/kg and 1.25 mg/kg, respectively. For the same compound, the inhibition in vivo – broadly, the drop in the measured response relative to a control, in per cent – at 10 mg/kg in [19] turned out to be 31%.
